Laboratory results published in ChEMBL document CHEMBL1145782, “Systematic development of high affinity bis(ammonio)alkane-type allosteric enhancers of muscarinic ligand binding” (J Med Chem, 2003).

Key:
[1] = target: T1, Muscarinic acetylcholine receptor M2 (Sus scrofa) (UniProt P06199); test: Cooperativity factor pAlpha at porcine heart ventricle muscarinic acetylcholine receptor M2.
T1 sequence (whole entry): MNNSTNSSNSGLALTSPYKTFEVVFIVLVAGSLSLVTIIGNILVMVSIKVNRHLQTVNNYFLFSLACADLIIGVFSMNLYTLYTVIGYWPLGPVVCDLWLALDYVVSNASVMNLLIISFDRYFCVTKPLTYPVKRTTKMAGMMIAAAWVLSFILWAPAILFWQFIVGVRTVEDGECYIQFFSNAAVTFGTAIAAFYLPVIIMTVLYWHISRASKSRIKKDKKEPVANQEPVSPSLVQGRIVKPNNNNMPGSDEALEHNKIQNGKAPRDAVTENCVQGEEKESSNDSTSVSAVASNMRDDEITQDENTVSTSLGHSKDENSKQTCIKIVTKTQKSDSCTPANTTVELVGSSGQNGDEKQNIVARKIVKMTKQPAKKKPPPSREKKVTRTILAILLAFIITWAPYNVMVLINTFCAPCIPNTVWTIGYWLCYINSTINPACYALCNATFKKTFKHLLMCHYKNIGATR
How it was run: (§1)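 Pig heart ventricle homogenates in 2.7 mM MgHPO4, 45 mM Tris-HCl, pH 7.3, 37 °C; [3H]NMS 0.20 nM with increasing test compound concentrations; incubation 180–530 min, calculated to reach equilibrium. Nonspecific binding with 1 μM atropine; bound label separated by rapid vacuum filtration onto glass filters and counted by liquid scintillation. Affinities for free and NMS-occupied receptor derived from binding curves.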

[2] = target: T1, Muscarinic acetylcholine receptor M2 (Sus scrofa); test: Tested for binding of [3H]N-methylscopolamine ([3H]NMS) at porcine heart ventricle muscarinic acetylcholine receptor M2 expressed as -logKa.; how it was run: as §1
[3] = target: T1, Muscarinic acetylcholine receptor M2 (Sus scrofa); test: Binding affinity for [3H]NMS-occupied muscarinic acetylcholine receptor M2 from porcine heart ventricle.; how it was run: as §1
[4] = target: T2, Muscarinic acetylcholine receptor M2 (Sus scrofa, UniProt P06199); test: Effective concentration required to inhibit dissociation of [3H]NMS from porcine heart ventricles muscarinic acetylcholine receptor M2.
T2 sequence (P06199 whole entry): T1 sequence (whole entry)
How it was run: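 [3H]NMS dissociation in pig heart ventricle homogenates, Mg/Tris buffer pH 7.3, 37 °C. Membranes equilibrated 30 min with 0.2 nM [3H]NMS, then 1 μM atropine added alone or with various test compound concentrations. Either complete time courses over 120 min or two-point measurement (0 and 10 min); monoexponential apparent k-1 by nonlinear regression; filtration and scintillation counting.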

SMILES: C[N+](C)(CCCCCC[N+](C)(C)CCCN1C(=O)c2cccc3cccc(c23)C1=O)CCCN1C(=O)c2ccccc2C1=O
- pAlpha [1]: -0.2
- -logKa [2]: 7.24
- p alphaKa [3]: 7.04
- EC50 [4]: 0.115 µM

SMILES: Cc1ccc2c(c1)C(=O)N(CCC[N+](C)(C)CCCCCC[N+](C)(C)CCCN1C(=O)c3cccc4cccc(c34)C1=O)C2=O
- pAlpha [1]: -0.22
- -logKa [2]: 8.01
- p alphaKa [3]: 7.79
- EC50 [4]: 0.0251 µM

SMILES: CC(C)(C)c1ccc2c(c1)C(=O)N(CCC[N+](C)(C)CCCCCC[N+](C)(C)CCCN1C(=O)c3ccccc3C1=O)C2=O
- pAlpha [1]: -0.81
- -logKa [2]: 7.25
- p alphaKa [3]: 6.43
- EC50 [4]: 0.309 µM

SMILES: C[N+](C)(CCCCCC[N+](C)(C)CCCN1C(=O)c2cc(Cl)c(Cl)cc2C1=O)CCCN1C(=O)c2ccccc2C1=O
- pAlpha [1]: -0.17
- -logKa [2]: 7.08
- p alphaKa [3]: 6.9
- EC50 [4]: 0.115 µM

SMILES: Cc1ccc2c(c1)C(=O)N(CC(C)(C)C[N+](C)(C)CCCCCC[N+](C)(C)CC(C)(C)CN1C(=O)c3ccc(C)cc3C1=O)C2=O
- pAlpha [1]: 0.17
- -logKa [2]: 7.21
- p alphaKa [3]: 7.38
- EC50 [4]: 0.0468 µM

SMILES: C[N+](C)(CCCCCC[N+](C)(C)CCCN1C(=O)C2C3c4ccccc4C(c4ccccc43)C2C1=O)CCCN1C(=O)C2C3c4ccccc4C(c4ccccc43)C2C1=O (stereo not given)
- pAlpha [1]: -1.38
- -logKa [2]: 8.12
- p alphaKa [3]: 6.74
- EC50 [4]: 0.398 µM

SMILES: CC(C)(CN1C(=O)c2ccccc2C1=O)C[N+](C)(C)CCCCCC[N+](C)(C)CC(C)(C)CN1C(=O)c2ccccc2C1=O
- pAlpha [1]: -0.21
- -logKa [2]: 7.08
- p alphaKa [3]: 6.87
- EC50 [4]: 0.178 µM

SMILES: CC(C)(CN1C(=O)c2cccc3cccc(c23)C1=O)C[N+](C)(C)CCCCCC[N+](C)(C)CCCN1C(=O)c2ccccc2C1=O [NAPHMETHONIUM]
- pAlpha [1]: 0.37
- -logKa [2]: 8.29
- p alphaKa [3]: 8.66
- EC50 [4]: 0.00437 µM

SMILES: CC(C)(CN1C(=O)c2ccccc2C1=O)C[N+](C)(C)CCCCCC[N+](C)(C)CCCN1C(=O)c2cccc3cccc(c23)C1=O
- pAlpha [1]: -0.005
- -logKa [2]: 7.28
- p alphaKa [3]: 7.28
- EC50 [4]: 0.0525 µM

SMILES: Cc1ccc2c(c1)C(=O)N(CCC[N+](C)(C)CCCCCC[N+](C)(C)CC(C)(C)CN1C(=O)c3cccc4cccc(c34)C1=O)C2=O
- pAlpha [1]: 0.32
- -logKa [2]: 7.9
- p alphaKa [3]: 8.23
- EC50 [4]: 0.00759 µM

SMILES: C[N+](C)(CCCCCC[N+](C)(C)CCCN1C(=O)c2cc(F)c(F)cc2C1=O)CCCN1C(=O)c2cc(F)c(F)cc2C1=O
- pAlpha [1]: -0.39
- -logKa [2]: 6.47
- p alphaKa [3]: 6.08
- EC50 [4]: 0.741 µM

SMILES: C[N+](C)(CCCCCC[N+](C)(C)CCCN1C(=O)c2nccnc2C1=O)CCCN1C(=O)c2ccccc2C1=O
- pAlpha [1]: -0.59
- -logKa [2]: 6.25
- p alphaKa [3]: 5.66
- EC50 [4]: 1.62 µM

SMILES: Cc1ccc2c(c1)C(=O)N(CCC[N+](C)(C)CCCCCC[N+](C)(C)CC(C)(C)CN1C(=O)c3ccccc3C1=O)C2=O
- pAlpha [1]: -0.13
- -logKa [2]: 7.2
- p alphaKa [3]: 7.07
- EC50 [4]: 0.0708 µM

SMILES: Cc1ccc2c(c1)C(=O)N(CC(C)(C)C[N+](C)(C)CCCCCC[N+](C)(C)CCCN1C(=O)c3cccc4cccc(c34)C1=O)C2=O
- pAlpha [1]: -0.04
- -logKa [2]: 7.48
- p alphaKa [3]: 7.44
- EC50 [4]: 0.0363 µM

SMILES: Cc1ccc2c(c1)C(=O)N(CC(C)(C)C[N+](C)(C)CCCCCC[N+](C)(C)CC(C)(C)CN1C(=O)c3ccccc3C1=O)C2=O
- pAlpha [1]: 0.17
- -logKa [2]: 6.73
- p alphaKa [3]: 6.9
- EC50 [4]: 0.12 µM

SMILES: CC(C)(CN1C(=O)c2cccc3cccc(c23)C1=O)C[N+](C)(C)CCCCCC[N+](C)(C)CCCN1C(=O)c2cccc3cccc(c23)C1=O
- pAlpha [1]: 0.17
- -logKa [2]: 8.07
- p alphaKa [3]: 8.24
- EC50 [4]: 0.00776 µM

SMILES: C[N+](C)(CCCCCC[N+](C)(C)CCCN1C(=O)c2cc3ccccc3cc2C1=O)CCCN1C(=O)c2cc3ccccc3cc2C1=O
- pAlpha [1]: -0.85
- -logKa [2]: 7.62
- p alphaKa [3]: 6.77
- EC50 [4]: 0.204 µM

SMILES: Cc1ccc2c(c1)C(=O)N(CC(C)(C)C[N+](C)(C)CCCCCC[N+](C)(C)CC(C)(C)CN1C(=O)c3cccc4cccc(c34)C1=O)C2=O
- pAlpha [1]: 0.29
- -logKa [2]: 7.9
- p alphaKa [3]: 8.19
- EC50 [4]: 0.0141 µM

SMILES: Cc1ccc2c(c1)C(=O)N(CC(C)(C)C[N+](C)(C)CCCCCC[N+](C)(C)CCCN1C(=O)c3ccccc3C1=O)C2=O
- pAlpha [1]: 0.19
- -logKa [2]: 7.26
- p alphaKa [3]: 7.45
- EC50 [4]: 0.055 µM

SMILES: CC(C)(CN1C(=O)c2cccc3cccc(c23)C1=O)C[N+](C)(C)CCCCCC[N+](C)(C)CC(C)(C)CN1C(=O)c2cccc3cccc(c23)C1=O
- pAlpha [1]: 0.53
- -logKa [2]: 7.51
- p alphaKa [3]: 8.04
- EC50 [4]: 0.00851 µM

SMILES: C[N+](C)(CCCCCC[N+](C)(C)CCCN1C(=O)c2ccccc2C1=O)CCCN1C(=O)c2ccccc2C1=O
- pAlpha [1]: -0.47
- -logKa [2]: 6.19
- p alphaKa [3]: 5.73
- EC50 [4]: 1.35 µM

SMILES: Cc1ccc2c(c1)C(=O)N(CCC[N+](C)(C)CCCCCC[N+](C)(C)CC(C)(C)CN1C(=O)c3ccc(C)cc3C1=O)C2=O
- pAlpha [1]: 0.03
- -logKa [2]: 7.41
- p alphaKa [3]: 7.44
- EC50 [4]: 0.0363 µM

SMILES: C[N+](C)(CCCCCC[N+](C)(C)CCCN1C(=O)c2cc(Cl)c(Cl)cc2C1=O)CCCN1C(=O)c2cc(Cl)c(Cl)cc2C1=O
- pAlpha [1]: -0.29
- -logKa [2]: 6.83
- p alphaKa [3]: 6.57
- EC50 [4]: 0.229 µM

SMILES: CC(C)(CN1C(=O)c2ccccc2C1=O)C[N+](C)(C)CCCCCC[N+](C)(C)CCCN1C(=O)c2ccccc2C1=O
- pAlpha [1]: -0.04
- -logKa [2]: 6.9
- p alphaKa [3]: 6.86
- EC50 [4]: 0.135 µM

SMILES: Cc1ccc2c(c1)C(=O)N(CCC[N+](C)(C)CCCCCC[N+](C)(C)CCCN1C(=O)c3ccc(C)cc3C1=O)C2=O
- pAlpha [1]: -0.33
- -logKa [2]: 7.08
- p alphaKa [3]: 6.75
- EC50 [4]: 0.17 µM

SMILES: CC(C)(CN1C(=O)c2ccccc2C1=O)C[N+](C)(C)CCCCCC[N+](C)(C)CC(C)(C)CN1C(=O)c2cccc3cccc(c23)C1=O
- pAlpha [1]: 0.56
- -logKa [2]: 7.41
- p alphaKa [3]: 7.97
- EC50 [4]: 0.0186 µM

SMILES: CC(C)(C)c1ccc2c(c1)C(=O)N(CCC[N+](C)(C)CCCCCC[N+](C)(C)CCCN1C(=O)c3ccc(C(C)(C)C)cc3C1=O)C2=O
- pAlpha [1]: -0.89
- -logKa [2]: 7.38
- p alphaKa [3]: 6.49
- EC50 [4]: 0.302 µM

SMILES: C[N+](C)(CCCCCC[N+](C)(C)CCCN1C(=O)c2ccc(C(F)(F)F)cc2C1=O)CCCN1C(=O)c2ccc(C(F)(F)F)cc2C1=O
- pAlpha [1]: -0.22
- -logKa [2]: 6.37
- p alphaKa [3]: 6.15
- EC50 [4]: 0.447 µM

SMILES: C[N+](C)(CCCCCC[N+](C)(C)CCCN1C(=O)c2cc(F)c(F)cc2C1=O)CCCN1C(=O)c2ccccc2C1=O
- pAlpha [1]: -0.37
- -logKa [2]: 6.68
- p alphaKa [3]: 6.31
- EC50 [4]: 0.457 µM

SMILES: Cc1ccc2c(c1)C(=O)N(CCC[N+](C)(C)CCCCCC[N+](C)(C)CCCN1C(=O)c3ccccc3C1=O)C2=O
- pAlpha [1]: -0.31
- -logKa [2]: 6.73
- p alphaKa [3]: 6.42
- EC50 [4]: 0.324 µM

SMILES: C[N+](C)(CCCCCC[N+](C)(C)CCCN1C(=O)c2nccnc2C1=O)CCCN1C(=O)c2nccnc2C1=O
- pAlpha [1]: -0.44
- -logKa [2]: 5.44
- p alphaKa [3]: 5
- EC50 [4]: 6.31 µM

SMILES: C[N+](C)(CCCCCC[N+](C)(C)CCCN1C(=O)C2C3c4ccccc4C(c4ccccc43)C2C1=O)CCCN1C(=O)c2ccccc2C1=O (stereo not given)
- pAlpha [1]: -1.21
- -logKa [2]: 7.78
- p alphaKa [3]: 6.56
- EC50 [4]: 0.204 µM

SMILES: C[N+](C)(CCCCCC[N+](C)(C)CCCN1C(=O)c2cccc3cccc(c23)C1=O)CCCN1C(=O)c2cccc3cccc(c23)C1=O
- pAlpha [1]: -0.28
- -logKa [2]: 8.11
- p alphaKa [3]: 7.83
- EC50 [4]: 0.0138 µM

SMILES: C[N+](C)(CCCCCC[N+](C)(C)CCCN1C(=O)c2ccc(C(F)(F)F)cc2C1=O)CCCN1C(=O)c2ccccc2C1=O
- pAlpha [1]: -0.21
- -logKa [2]: 6.32
- p alphaKa [3]: 6.12
- EC50 [4]: 0.501 µM

SMILES: C[N+](C)(CCCCCC[N+](C)(C)CCCN1C(=O)c2cc3ccccc3cc2C1=O)CCCN1C(=O)c2ccccc2C1=O
- pAlpha [1]: -0.47
- -logKa [2]: 7.27
- p alphaKa [3]: 6.8
- EC50 [4]: 0.145 µM
